Read-outs that look alike come from different tables or passages of the source.
Experiments:
chicken BCRP = conditions: ref Zhang et al., 2018; cited from earlier work
CYP2H1 mRNA [1] = assay: RT-PCR analysis of CYP2H1 mRNA in chicken primary hepatocytes; format: cell-based; conditions: 500 µM metyrapone 24 h
How it was run: (§1)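 Primary broiler-embryo hepatocytes grown to 70% confluency in 6-well plates. Transfected 24 h with CXR-targeting or scrambled control siRNA, then exposed to CXR agonist 24 h. Total RNA extracted with TRIzol and reverse-transcribed. Target mRNA quantified by SYBR Green real-time PCR against β-actin, 2^−ΔΔCt method. Three independent experiments, mean ± SD.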

ABCG2 mRNA [2] = assay: RT-PCR analysis of ABCG2 mRNA in chicken primary hepatocytes; format: cell-based; conditions: hepatocytes transfected with siCXR, 500 µM metyrapone 24 h
How it was run: as §1

BCRP protein [3] = assay: Western blot analysis of BCRP protein expression in chicken primary hepatocytes; format: cell-based
How it was run: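 Primary hepatocytes exposed 24 h to a range of CXR agonist concentrations, or siRNA-knocked-down first (CXR-targeting vs scrambled) and then agonist-treated 24 h. Lysed in RIPA, protein by BCA, separated on 5–12% SDS-PAGE, transferred to PVDF. Blocked with 5% milk 1 h. Probed overnight at 4°C with anti-BCRP 1:500 and anti-β-tubulin 1:5,000, then secondary 1:4,000 1 h at 37°C. ECL detection; densitometry normalized to β-tubulin.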

BCRP = assay: Mitoxantrone accumulation assay; format: cell-based, chicken
How it was run: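 Hepatocytes isolated from livers of 14-day-old Arbor Acres broiler embryos, grown in M199 with transferrin, penicillin and streptomycin (37°C, 5% CO2). Exposed 24 h to CXR agonist alone or with BCRP inhibitor; untreated cells served as negative control. All wells then loaded with mitoxantrone 1 h, trypsinized, washed 3× PBS. Intracellular fluorescence read by flow cytometry at 633 nm excitation. At least 3 independent experiments, mean ± SD.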

CYP2H1 mRNA [4] = assay: RT-PCR analysis of CYP2H1 mRNA in tissues of chickens treated with metyrapone; format: in vivo; conditions: metyrapone single oral 150 mg per chicken, 24 h
How it was run: (§2)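 Twelve third-week-old chickens of similar weight in two groups of 6: untreated, or a single oral CXR agonist dose of 150 mg per chicken. Killed by CO2 asphyxiation 24 h later. Tissues snap-frozen and stored −70°C. RNA extracted with TRIzol and reverse-transcribed. mRNA quantified by SYBR Green real-time PCR with β-actin reference, 2^−ΔΔCt. Mean ± SD.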

ABCG2 mRNA [5] = assay: RT-PCR analysis of ABCG2 mRNA in tissues of chickens treated with metyrapone; format: in vivo; conditions: metyrapone single oral 150 mg per chicken, 24 h
How it was run: as §2

BCRP protein [6] = format: in vivo; conditions: metyrapone single oral 150 mg per chicken, 24 h
How it was run: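 Third-week-old chickens (6 per group), untreated or given a single oral CXR agonist dose of 150 mg per chicken, killed by CO2 24 h later. Tissues snap-frozen. Protein extracted with RIPA and quantified by BCA. Separated by 5–12% SDS-PAGE, blotted to PVDF. Probed with anti-BCRP 1:500 and anti-β-tubulin 1:5,000 overnight at 4°C. ECL detection; densitometry normalized to β-tubulin.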

[7] = Pharmacokinetic study of orally administered florfenicol in chicken; format: in vivo; conditions: female, HY-Line Brown, plasma, po, 20 mg/kg
[8] = Arbor Acres broilers, ref Liu et al., 2018; cited from earlier work
[9] = ref Anadon et al., 2008; cited from earlier work

## CC[C@H]1OC(=O)C[C@@H](O)[C@H](C)[C@@H](O[C@@H]2O[C@H](C)[C@@H](O)[C@H](N(C)C)[C@H]2O)[C@@H](CCN2C[C@H](C)C[C@H](C)C2)C[C@@H](C)C(=O)/C=C/C(C)=C/[C@@H]1CO[C@@H]1O[C@H](C)[C@@H](O)[C@@H](OC)[C@H]1OC [tilmicosin]
Chicken BCRP
  Transport by chicken BCRP: actively transported

## CC(C)(C(=O)c1cccnc1)c1cccnc1 [metyrapone, Metyrapone]
CYP2H1 mRNA [1]; hepatocytes transfected with CXR expression vector
  Induction of CYP2H1 mRNA upon metyrapone treatment, CXR expression vector: 5.1 fold
CYP2H1 mRNA [1]; hepatocytes transfected with siCXR
  Induction of CYP2H1 mRNA by metyrapone after knockdown of CXR: 0.5 fold
ABCG2 mRNA [2]
  Induction of ABCG2 at the mRNA level by metyrapone after knockdown of CXR: 0.7 fold
BCRP protein [3]; hepatocytes transfected with siCXR, 500 µM metyrapone 24 h
  Induction of ABCG2 at the protein level by metyrapone after knockdown of CXR: 0.7 fold
BCRP protein [3]; increasing concentrations of metyrapone, 24 h, chicken primary hepatocytes
  BCRP protein expression, fold vs negative control cells: up to 2.8 fold
BCRP; 500 µM metyrapone pretreatment 24 h, 5 µM mitoxantrone 1 h, P < 0.01
  Intracellular mitoxantrone fluorescence lower than in untreated cells: 33%
CYP2H1 mRNA [4]; duodenum
  CYP2H1 mRNA expression increase: 5.6 fold
CYP2H1 mRNA [4]; ileum
  Effect on expression of CYP2H1: did not influence
CYP2H1 mRNA [4]; jejunum
  CYP2H1 mRNA expression increase: 1.7 fold
CYP2H1 mRNA [4]; kidney
  CYP2H1 mRNA expression increase: 8 fold
CYP2H1 mRNA [4]; liver
  CYP2H1 mRNA expression increase: 3.6 fold
ABCG2 mRNA [5]; duodenum
  ABCG2 mRNA expression increase: 1.8 fold
ABCG2 mRNA [5]; ileum
  Effect on expression of ABCG2: did not influence
ABCG2 mRNA [5]; jejunum
  ABCG2 mRNA expression increase: 1.6 fold
ABCG2 mRNA [5]; kidney
  ABCG2 mRNA expression increase: 2.2 fold
ABCG2 mRNA [5]; liver
  ABCG2 mRNA expression increase: 2.1 fold
BCRP protein [6]; duodenum
  BCRP protein expression increase: 1.4 fold
BCRP protein [6]; jejunum
  BCRP protein expression increase: 1.3 fold
BCRP protein [6]; kidney
  BCRP protein expression increase: 1.6 fold
BCRP protein [6]; liver
  BCRP protein expression increase: 1.6 fold

## CCN1CCN(c2cc3c(cc2F)c(=O)c(C(=O)O)cn3C2CC2)CC1 [enrofloxacin]
Chicken BCRP
  Transport by chicken BCRP: actively transported

## CC1(C)S[C@@H]2[C@H](NC(=O)[C@H](N)c3ccccc3)C(=O)N2[C@H]1C(=O)O [ampicillin]
Chicken BCRP
  Transport by chicken BCRP: actively transported

## COc1ccc2c3c([nH]c2c1)[C@H](CC(C)C)N1C(=O)[C@H](CCC(=O)OC(C)(C)C)NC(=O)[C@@H]1C3 [Ko143]
BCRP; cotreatment of Ko143 with 500 µM metyrapone
  Effect on metyrapone-induced mitoxantrone efflux activity: reversed

## CS(=O)(=O)c1ccc([C@@H](O)[C@@H](CF)NC(=O)C(Cl)Cl)cc1 [Florfenicol, florfenicol]
[7]
  Vd/F: 0.24 ± 0.05 L/kg
  half-life: 128 ± 27 min
Chicken BCRP
  Transport by chicken BCRP: actively transported
[8]
  Absorption upon coadministration of gefitinib (a BCRP inhibitor): more extensively absorbed

## CS(=O)(=O)c1ccc([C@@H](O)[C@H](N)CF)cc1 [florfenicol amine]
[9]
  Eliminated by renal excretion as metabolite florfenicol amine: 25%
